Screening data as filed in PubChem BioAssay.
Ecoli rRNA inh: selective bacterial rRNA inhibition in E. coli; 350,000 tested, 1.6% active; E. coli WT GFP vs humanized-ribosome RFP mutants, fluorescence, 24 h; active compounds read low; DMSO median 0, no signal -100; GFP signal change (wild-type ribosome), % (test concentration not listed);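 active = significant combined selectivity score with lowered wild-type GFP, culture density cut under 30%, mutant RFP and density less affected; inactive = any of these conditions unmet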
Cneo AK release: causes C. neoformans cell lysis | AID 651654 | 360,000 tested, 0.2% active | adenylate kinase release luminescence, 4 h; normalised: neutral wells 0, clomiphene wells 100 | lysis activity, % at 15 µM;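 active = mean lysis activity across replicates of at least 80%, whatever share of replicates individually reach that level; inactive = mean lysis activity below 80%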
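Assay system: Cryptococcus neoformans yeast cells / Dosing: single-point compound dose / Timing: 4 h at 37 °C static, read 1 h later / Measured by: luminescence of released adenylate kinase using an AK detection reagent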
miR122 inh: blocks miR-122 activity in Huh7 sensor cells; activation (reporter increase), % at 12.5 µM; AID 602342; Huh7 miR-122 Renilla luciferase sensor, 48 h; neutral wells = 0, positive control = 100; 340,000 tested, 0.3% active;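 active = mean replicate activation score at least 90 and every replicate individually at or above 90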;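 note: higher luciferase means less miR-122 activity so hits act as miR-122 inhibitors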
F508del corr: CFTR F508del correction in bronchial cells | CFBE cells, YFP halide quenching; stimulated with forskolin plus potentiator P3; % fluorescence drop versus neutral controls | activity (quench increase), % at 7.58 µM | 350,000 tested, 0.36% active | AID 720511;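 active = mean added fluorescence quench of at least 8% versus neutral control, with both replicates also reaching 8%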;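 note: cells transiently co-express mutant CFTR-F508del with the halide-sensitive YFP; corrector assay measuring rescue of mutant channel to the surface after 24 h compound exposure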
GSIS activator: primary screen for activators of insulin secretion dependent on glucose, INS-1E cells, GLuc reporter luminescence. INS-1E GLuc reporter insulin secretion, 2-3 h. activation, % at 16.6 µM. AID 743287. 370,000 tested, 0.61% active;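 active = lowest replicate activation of at least 40%, so every replicate reaches that level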
HIV Env fusion: inhibitors of HIV Env-mediated cell fusion; AID 651610; inhibition, % at 12.3 µM; 360,000 tested, 1.1% active; HeLa-JRFL Env/CEM21 cell fusion, luciferase;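 active = mean replicate inhibition score of at least 50 and every replicate individually at or above 50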
Large screens that a line does not name were inactive; [ ] = remark or other dose. A selection: hits, their analogues and other compounds. The true share with any hit is near 3.1%.

CCN(CC)c1ccc(C(=C2C=CC(=[N+](CC)CC)C=C2)c2ccc(N(CC)CC)cc2)cc1	HIV Env fusion 62 (no result: Ecoli rRNA inh, GSIS activator)
CCN1CCCC(OC(=O)c2cc(-c3ccccc3Cl)nc3ccccc23)C1 (centres undefined)	F508del corr 12 (no result: Cneo AK release, miR122 inh)
COC(=O)/C=C1\OCc2cc(OC)c(OC)cc21	GSIS activator 54.7 (no result: Ecoli rRNA inh, Cneo AK release, miR122 inh)
S=C(NCc1ccccn1)NN=Cc1ccccn1	Ecoli rRNA inh -19 (no result: Cneo AK release, miR122 inh, GSIS activator)
COCCn1c(C)cc(C(=O)CSc2nnnn2C2CCCC2)c1C	HIV Env fusion 60 (no result: miR122 inh)
N#C/C(=C\c1ccco1)C(=O)Nc1ccc(S(N)(=O)=O)cc1	none (no result: Cneo AK release, miR122 inh)
O=C(NC1CCCC1)N1CCCCN2[C@H](CO)[C@@H](c3ccc(-c4cncnc4)cc3)[C@H]2C1	Cneo AK release 106 (no result: HIV Env fusion)
COc1ccc(C(=O)C2CCCN(Cc3cccn3-c3nccs3)C2)cc1OC (centres undefined)	GSIS activator 81
Cc1noc(C)c1S(=O)(=O)Nc1cccc2c1O[C@@H](CN(C)C(=O)NC1CCCCC1)[C@@H](C)CN([C@@H](C)CO)C2=O	none (no result: HIV Env fusion)
COc1ccc(-c2ccc(C)cc2)cc1[C@H]1[C@H]2C=CC[C@@H](C)[C@@H]2C(=O)N1Cc1ccccc1	HIV Env fusion 56
COC(=O)c1cc2c(c3c4cc(OC)ccc4n(S(=O)(=O)c4ccccc4)c13)C(=O)N(Cc1ccc(C(F)(F)F)cc1)C2	HIV Env fusion 95.7 (no result: Cneo AK release, miR122 inh)
COC(=O)C1=C(C)N(Cc2ccc(Cl)cc2)C(=S)NC1c1cccc(OC)c1 (centres undefined)	none (no result: Cneo AK release, miR122 inh)
CCCN1C[C@H](C)[C@@H](OC)CN(C)C(=O)c2cc(NC(=O)c3cnccn3)ccc2OC[C@H]1C	none (no result: miR122 inh)
CO[C@@H]1CN(C)C(=O)c2cc(NC(C)=O)ccc2OC[C@H](C)N(Cc2ccccn2)C[C@@H]1C	none (no result: HIV Env fusion)
O=[N+]([O-])c1ccc(Nc2ccccc2)c2nonc12	none (no result: miR122 inh)
CS(=O)(=O)N1C[C@@H]2N[C@H](C1)C2c1ccc(-c2ccc(F)cc2)cc1 (some centres undefined)	none (no result: Cneo AK release, miR122 inh, F508del corr, HIV Env fusion)
O=c1c2ccccc2nc(-c2ccco2)n1/N=C/c1ccccc1O	GSIS activator 69.4 (no result: Ecoli rRNA inh, F508del corr, HIV Env fusion)
COC(=O)c1ccc(N2CCCCC2)c(NS(=O)(=O)c2ccc(C)cc2)c1	none (no result: HIV Env fusion)
COc1ccc(Nc2ccc(N3C(=O)CCC3=O)cc2[N+](=O)[O-])cn1	none
O=P(c1ccccc1)(c1ccccc1)C(O)c1ccccn1 (centres undefined)	none
COCC(=O)Nc1ccc2c(c1)C(=O)N(C)[C@H]1CC[C@@H](CC(=O)O)O[C@@H]1CO2	none
CCCNC(=O)C[C@H]1CC[C@H]2[C@H](COc3ccc(NC(=O)Cc4cccs4)cc3C(=O)N2C)O1	miR122 inh 167[16.7 µM]
CN(C)c1ccc2c(c1)[C@H]1C[C@@H](CC(=O)NCc3ccc(Oc4ccccc4)cc3)O[C@@H](CO)[C@H]1O2	none
Cc1ccc(S(=O)(=O)NCc2ccccc2)cc1C(=O)N1CCCCC1	none (no result: miR122 inh)
Cc1ccc2[nH]c(=O)c(CN(CC3CCCO3)C(=O)c3cccs3)cc2c1 (centres undefined)	GSIS activator 156
COc1cc(NC(=O)C2CCCCC2)c(OC)cc1NC(=O)c1ccco1	none (no result: Ecoli rRNA inh, Cneo AK release, F508del corr)
CC1Cc2ccccc2N1S(=O)(=O)c1cnc(Cl)c(Cl)c1 (centres undefined)	none (no result: Cneo AK release)
CCN(CC)S(=O)(=O)c1ccc(N2CCOCC2)c(NS(=O)(=O)c2ccc(C(C)C)cc2)c1	miR122 inh 106 (no result: F508del corr)
C[C@@H]1CN([C@H](C)CO)C(=O)c2cccc(NC(=O)Nc3cccc4ccccc34)c2O[C@@H]1CN(C)C	none (no result: Cneo AK release, miR122 inh, HIV Env fusion)
Cc1cc(/C=C(/C#N)C(=O)Nc2ccccc2)c(C)n1-c1cccnc1	none (no result: miR122 inh, F508del corr, HIV Env fusion)
CCN1C(=O)C(CC(=O)Nc2ccc(OC)cc2)N(CCN2CCOCC2)C1=S (centres undefined)	none
COC(=O)[C@]12C[C@H](CC(=O)NCc3cccc(C(F)(F)F)c3)C(=O)N(CCC3=CCCCC3)C1=C[C@H](C(C)(C)C)O[C@@H]2C	HIV Env fusion 101.3 (no result: Cneo AK release, miR122 inh, GSIS activator)
CCNC(=O)[C@H]1[C@H](CO)[C@H]2Cn3c(ccc(-c4ccncc4)c3=O)[C@@H]1N2Cc1ccccc1	none (no result: HIV Env fusion)
COc1ccc(NC(=O)Nc2cccc3c2O[C@@H](CN(C)C(=O)Nc2cccc4ccccc24)[C@H](C)CN([C@H](C)CO)C3=O)cc1	none
CCCNC(=O)C[C@H]1CC[C@@H]2[C@@H](COc3ccc(NC(=O)CCC)cc3C(=O)N2C)O1	none
O=C(N/N=C/c1ccccc1C(=O)O)c1cccc(S(=O)(=O)Nc2cc(Cl)ccc2Cl)c1	Ecoli rRNA inh -18.6
Cc1nn(C)cc1NC(=O)C[C@H]1CC[C@@H]2[C@@H](COc3ccc(NC(=O)C4CCC4)cc3C(=O)N2C)O1	HIV Env fusion 60[16.7 µM] (no result: Cneo AK release)
Cc1ccnc(Nc2nc(-c3ccc(F)cc3)cs2)c1	Ecoli rRNA inh -36
Cc1nn(C)cc1NC(=O)C[C@@H]1CC[C@@H]2[C@H](COc3ccc(NC(=O)NC(C)C)cc3C(=O)N2C)O1	none
CCOC(=O)C1=C(C)NC(=S)N(C(C)=O)C1c1ccc(Cl)cc1 (centres undefined)	none (no result: Ecoli rRNA inh, miR122 inh, F508del corr)
CCS(=O)(=O)N1CC(=O)N2[C@H](C1)[C@@H](c1ccc(C#CCC(C)C)cc1)[C@@H]2CO	F508del corr 10 (no result: Cneo AK release, miR122 inh, HIV Env fusion)
O=C(N/N=C/c1cccc(Oc2ccccc2)c1)c1ccccc1Br	Ecoli rRNA inh -27.9 (no result: HIV Env fusion)
CCCNC(=O)N1C[C@@H](C)[C@H](OC)CN(C)C(=O)c2ccc(NC(=O)C3CCC3)cc2OC[C@@H]1C	none (no result: miR122 inh)
COc1ccc(CN(C)C[C@@H]2Oc3ccc(NC(=O)CCC(F)(F)F)cc3C(=O)N([C@H](C)CO)C[C@H]2C)cc1	none (no result: HIV Env fusion)
CC(C)NC(=O)Nc1n[nH]c(Nc2ccc(Cl)cc2)n1	Ecoli rRNA inh -18 (no result: GSIS activator)
CCC(=O)N1C[C@@H](C)[C@H](OC)CN(C)C(=O)c2cc(NS(=O)(=O)CC)ccc2OC[C@@H]1C	none
CO[C@@H](CN(C)S(=O)(=O)c1ccc(C)cc1)[C@H](C)CN(Cc1ccccc1Cl)[C@@H](C)CO	none (no result: miR122 inh, HIV Env fusion)
C[C@@H]1CN(C)C(=O)c2cccc(N(C)C)c2O[C@@H]1CN(C)S(C)(=O)=O	none (no result: Cneo AK release, miR122 inh, F508del corr, HIV Env fusion)
CCOC(=O)c1ccc(-c2c(-c3cc(OC)c(OC)c(OC)c3)noc2C)cc1F	F508del corr 16
O=C(Nc1cccc(Cl)c1)c1ccc(S(=O)(=O)NCC2CCCO2)cc1 (centres undefined)	Ecoli rRNA inh -21
COc1ccc(NC(=O)Nc2ccc3c(c2)[C@@H]2C[C@H](CC(=O)NC4CCCCC4)O[C@H](CO)[C@@H]2O3)cc1	none
COc1ccc(C2=NN(c3ccc(C(=O)O)cc3)C(c3ccc(OC)c(OC)c3)C2)cc1 (centres undefined)	GSIS activator 53
O=C1C=C(NCc2ccc(Cl)c(Cl)c2)CC1	none (no result: Ecoli rRNA inh, Cneo AK release, F508del corr, GSIS activator, HIV Env fusion)
